Measured values from different studies.
Compare with care: the assays were run in different laboratories. pIC50: −log10 of the molar value.
Action: inhibitor
BCHE: Cholinesterase (BCHE, Equus caballus, UniProt P81908)

O=C(O)C(/C=C/c1c(Cl)cccc1Cl)=N\Nc1nc(-c2ccc(F)cc2)cs1 — pIC50 (BCHE; enzyme activity): 5.39
CN(C)C(=O)Oc1ccc(/C=C/C(=O)NC2CCN(Cc3ccccc3)CC2)cc1 — pIC50 (BCHE; enzyme activity; Ellman): 4.94
CC(C)(C)OC(=O)NC1CCCN(C(=O)/C=C/c2cccc([N+](=O)[O-])c2)C1 (stereo not shown) — pIC50 (BCHE; enzyme activity; Ellman): < 4.30
CC(=O)c1c(C)c2cnc(Nc3ccc(C4CCN(CCS(C)(=O)=O)CC4)cn3)nc2n(C2CCCC2)c1=O — pIC50 (Cytochrome P450 2B6 (CYP2B6, Homo sapiens, UniProt P20813); enzyme activity; human; liver microsomes): < 5.00
O=C(N1CCC2(CC1)C[C@H](CN1CCCCS1(=O)=O)CCO2)C1(c2ccccc2)CCCC1 — pIC50 (DHX58 (Homo sapiens, UniProt Q96C10); ATPase activity): < 4.30
COc1cc(/C=C/C(=O)NC2CCN(Cc3ccccc3)CC2)ccc1OC(=O)N1CCCC1 — pIC50 (BCHE; enzyme activity; Ellman): 5.47
O=C(O)C(/C=C/c1c(Cl)cccc1Cl)=N\Nc1nc(-c2ccc(Br)cc2)cs1 — pIC50 (BCHE; enzyme activity): 5.07
COc1ccc(OC)c(/C=C/C(=O)N2CCCC(NC(=O)OC(C)(C)C)C2)c1 (stereo not shown) — pIC50 (BCHE; enzyme activity; Ellman): < 4.30
O=C(O)C(/C=C/c1c(Cl)cccc1Cl)=N\Nc1nc(-c2ccc(Cl)cc2)cs1 — pIC50 (BCHE; enzyme activity): 5.13
CN1CC[C@@]2(C)c3cc(OC(=O)Nc4ccccc4)ccc3N(C)[C@@H]12 — pIC50 (Aldehyde dehydrogenase, dimeric NADP-preferring (ALDH3A1, Homo sapiens, UniProt P30838); enzyme activity; fluorescence): > 5.00
CC(C)(C)OC(=O)NC1CCCN(C(=O)/C=C/c2cccc(F)c2)C1 (stereo not shown) — pIC50 (BCHE; enzyme activity; Ellman): 4.81
COc1cc(/C=C/C(=O)NC2CCN(Cc3ccccc3)CC2)ccc1OC(=O)N(C)C — pIC50 (BCHE; enzyme activity; Ellman): 5.02
CC(C)(C)OC(=O)NC1CCCN(C(=O)/C=C/c2ccc(Br)cc2)C1 (stereo not shown) — pIC50 (BCHE; enzyme activity; Ellman): 4.42
CCN(CC)C(=O)Oc1ccc(/C=C/C(=O)NC2CCN(Cc3ccccc3)CC2)cc1 — pIC50 (BCHE; enzyme activity; Ellman): 4.82
CC(C)(C)OC(=O)NC1CCCN(C(=O)C=Cc2ccccc2)C1 (stereo not shown) — pIC50 (BCHE; enzyme activity; Ellman): 4.36
CCN(C)C(=O)Oc1ccc(CCC(=O)N(CC)Cc2ccccc2)cc1OC — pIC50 (BCHE; enzyme activity; Ellman): 4.90
